Compound activity (PubChem)
Shown are actives, neighbours in structure and some others; about 1.9% of the full set was active somewhere.
CCR6 antagonist: blocks CCL20-driven beta-arrestin recruitment at human CCR6; P51684; CHO-K1 CCR6 PathHunter beta-arrestin, luminescence, CCL20-stimulated; inhibition, % at 20 µM; 0.49% of 340,000 active; AID 493098;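 active means compounds whose inhibition of the agonist-driven luminescence signal at 20 µM reaches about 50%, limit read from the data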;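 further: cells stimulated with CCL20 at 14 nM final; plate controls were DMSO with CCL20 for no effect and DMSO without agonist for full effect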
APJ antag: antagonists of human APJ apelin receptor; P35414; CHO-K1 APJ beta-arrestin complementation, luminescence; inhibition, % at 20 µM; 0.32% of 330,000 active; AID 2521;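 active means inhibition above about 40% at 20 µM, limit read from the data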;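 further: cells challenged with 10 nM apelin-13 agonist together with compound; plate controls were apelin-13 plus DMSO wells for no effect and DMSO wells lacking apelin-13 for full effect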
Target sequence (P35414 whole entry, looked up): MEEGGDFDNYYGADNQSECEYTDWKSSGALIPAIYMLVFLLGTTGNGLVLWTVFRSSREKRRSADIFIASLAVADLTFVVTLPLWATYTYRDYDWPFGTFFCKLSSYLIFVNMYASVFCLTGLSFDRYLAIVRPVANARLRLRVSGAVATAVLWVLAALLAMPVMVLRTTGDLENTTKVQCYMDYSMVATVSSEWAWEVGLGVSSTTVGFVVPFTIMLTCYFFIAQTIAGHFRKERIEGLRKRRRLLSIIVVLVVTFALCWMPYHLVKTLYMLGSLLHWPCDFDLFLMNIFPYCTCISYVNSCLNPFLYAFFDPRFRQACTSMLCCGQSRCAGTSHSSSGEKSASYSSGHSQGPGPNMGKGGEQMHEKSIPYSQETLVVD
TAG inh: triacylglycerol accumulation inhibition | H9c2 cells, Nile Red lipid (TAG) fluorescence; cells loaded with 200 µM oleic acid | AID 651582 | 0.66% of 230,000 active | inhibition, % at 12.5 µM;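 active means pattern-corrected inhibition of lipid staining of at least 50% with the nuclear-stain viability signal not falling by more than 50%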;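 further: 0% = DMSO wells and 100% = triacsin C control wells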
APJ ag: activates the human apelin receptor APJ. P35414. CHO-K1 APJ PathHunter beta-arrestin, luminescence; 0% DMSO wells, 100% apelin. activation, % at 20 µM. 0.11% of 330,000 active. AID 2520;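 active means activation more than six SD over the plate average, tested at 20 µM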;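 further: 0% = DMSO alone and 100% = apelin-13 at 10 nM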
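Test system: CHO-K1 APJ beta-arrestin complementation cell line. Amount: cell density 1000 per well. Controls: DMSO negative, 10 nM Apelin-13 positive. Signal: luminescent beta-gal fragment complementation, chemiluminescent substrate. Read-out basis: agonist-driven arrestin binding to APJ. Timing: compound stimulation 90 min at 25 °C, detection 60 min.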
CXCR6 inh: CXCR6 (human) receptor inhibition; AID 602244; O00574; inhibition, % at 20 µM; 0.36% of 360,000 active; CHO-K1 PathHunter CXCR6 beta-arrestin, luminescence; in the data active means inhibition above about 34%, passing the limit was not always enough;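 further: antagonist mode with CXCL16 agonist at 10 nM final; 0% = 10 nM CXCL16 with DMSO and 100% = unstimulated wells without agonist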
EBI2 block: antagonists of human EBI2 receptor. P32249. EBI2 beta-arrestin recruitment, luminescence, 7a,25-OHC stimulated. inhibition, % at 5 µM. 0.81% of 360,000 active. AID 651636; in the data active means inhibition above about 38%;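 further: enzyme fragment complementation signal reports receptor beta-arrestin coupling in cells; 0% = agonist plus DMSO wells and 100% = wells without agonist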
EBI2 antag conf: EBI2 (human) antagonism, single concentration confirmation; shares compounds with EBI2 block; 29% of 2,400 active; AID 651997; inhibition, % at 5 µM; EBI2 beta-arrestin luminescence, 7a,25-OHC antagonism;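 active means inhibition of at least 50%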
EBI2 ag: counter-screen for EBI2 antagonists: EBI2 agonist activity; 2,400 tested, under 10 active; EBI2-expressing cells, agonist mode, luminescence, 60 min; 0% vehicle, 100% 7α,25-dihydroxycholesterol control; activation, % at 5 µM; shares compounds with EBI2 block;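 active means activation of at least 50%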
bGal cs: inhibits E. coli beta-galactosidase, counter-screen for EBI2 antagonists; purified beta-galactosidase, luminescent Galacton Star, 15 min; inhibition, % at 5 µM; shares compounds with EBI2 block; 1% of 2,400 active;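 active means replicate-average signal at least 3 plate SD below neutral wells, shown as high inhibition, flagging enzyme-inhibiting false positives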;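 further: 0% = DMSO wells with enzyme and 100% = wells lacking enzyme; higher means stronger loss of beta-gal luminescence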
Numbers without * were called inactive; . = not tested or not shown.

SMILES	CCR6 antagonist	APJ antag	TAG inh	APJ ag	CXCR6 inh	EBI2 block	EBI2 antag conf	EBI2 ag	bGal cs
CCc1ccc(NC(=O)CSC2=C(C#N)C(c3ccco3)C3=C(CCCC3=O)N2)cc1 (centres undefined)	4	24	14	4	-3	2	.	.	.
COc1ccc(C(=O)Oc2ccc(N(C)S(=O)(=O)c3ccccc3)cc2)cc1[N+](=O)[O-]	14	0	.	1	4	6	.	.	.
COc1cccc(OC)c1C(=O)Nc1cccc(-n2cnnn2)c1	1	9	.	-4	-2	-4	.	.	.
Fc1ccc(-c2nc3c4ccccc4ccn3c2Cc2cccc(Cl)c2)cc1	.	.	.	.	1	-2	.	.	.
COC(=O)c1cc(=O)n(CCc2ccccc2)c(=Nc2ccc(F)cc2)s1	26	12	-19	-2	10	36	.	.	.
COC(=O)c1ccc(C2C(Oc3ccc(OC)cc3)C(=O)N2CCc2ccc(F)cc2)cc1 (centres undefined)	-10	17	.	-2	-1	42*	16	-1	-10
O=C(/C=C/c1ccc(Br)cc1)NC(=S)N1CCOCC1	-2	-7	-1	-1	-3	64*	48	0	0
Cc1ccc(/C=C/C(=O)N2CCCN(C(=O)/C=C/c3ccc(C)cc3)CC2)cc1	-8	-5	.	0	-14	94*	82*	1	-1
Cc1[nH]c2ccc(C(=O)N3CCN(Cc4ccccc4)CC3)cc2c1C	6	-13	.	-1	-8	65*	40	3	6
COc1cccc(N2CCN(C(=O)c3ccc4ccccc4c3)CC2)c1	4	-4	-14	-5	-19	62*	42	1	5
Cc1ccc(S(=O)(=O)N2CCN(C(=O)CSc3ccc(Cl)cc3)CC2)cc1	15	-9	.	-2	11	92*	68*	0	7
O=S(=O)(NCc1ccc(F)cc1)c1ccc(-n2cnnn2)cc1	8	7	.	-4	-11	0	.	.	.
O=C(Cn1ccc(NC(=O)OCc2ccccc2)nc1=O)NCCCn1ccnc1	4	-2	2	-2	-3	-2	.	.	.
CCN1C[C@@H]2[C@@H]3C(=O)N(C)C(=O)[C@@H]3[C@](C)(C1=O)N2C(=O)c1ccc(Cl)c(Cl)c1	6	.	-15	.	-2	-5	.	.	.
COc1ccc(OC)c(NC(=O)CN(c2ccc(C)cc2)S(=O)(=O)c2c(C)noc2C)c1	19	11	23	-3	0	48*	15	-1	-9
Cc1ccc(S(=O)(=O)N2CCC(C(=O)OCCOc3ccccc3)CC2)cc1C	13	10	2	-4	-9	45*	40	-1	-20
COc1ccc(CCC(=O)NCC23CC4CC(CC(C4)C2)C3)cc1	15	8	.	-2	-1	41	.	.	.
Cc1ccc(C(=O)N2CCN(Cc3nc4sc5c(c4c(=O)[nH]3)CCCC5)CC2)cc1	-7	4	.	-1	0	44*	12	-1	-13
O=C(N[C@@H]1CCC(=O)N(CC[C@H](Oc2ccccc2)c2ccccc2)CC1)OCc1ccccc1	3	-2	-13	-1	7	23	.	.	.
COc1ccccc1-c1csc(C(O)c2cccc(Cl)c2)n1 (centres undefined)	.	.	9	.	-2	1	.	.	.
COc1cc2ccccc2cc1C(=O)N1CCN(C(C)=O)CC1	5	9	-7	-4	5	66*	52*	0	-13
COc1ccc(CN(C)C(=O)CCl)cc1	-6	.	44	.	4	0	.	.	.
CCc1ccc(CN(C)C(=O)c2cc(=O)c3ccccc3o2)cc1	9	8	.	-3	8	86*	65*	0	-11
Cc1ccc(OCC(=O)N2CCN(C(=O)Cc3ccccc3)CC2)cc1	-26	7	.	-1	1	58*	49	-1	-4
O=C(c1ccc(Br)cc1)N1CCC(C(=O)N2CCN(Cc3ccccc3)CC2)CC1	-4	14	0	0	0	63*	37	1	10
SMILES	CCR6 antagonist	APJ antag	TAG inh	APJ ag	CXCR6 inh	EBI2 block	EBI2 antag conf	EBI2 ag	bGal cs
CCCCNc1c(-c2cccc(SC(C)CC)c2)nc2ccc(Cl)cn12 (centres undefined)	6	-9	-57	-1	2	12	.	.	.
COc1ccc(OCC(=O)N2CCN(C(=O)c3ccc(F)cc3)CC2)cc1	7	8	4	0	8	79*	65*	1	5
COc1cccc(CN(C)C(=O)Cc2c[nH]c3ccccc23)c1OC	7	8	.	-3	4	6	.	.	.
CCC1(C)Cc2ccccc2-c2nc(NN)[nH]c(=O)c21 (centres undefined)	31	22	.	-8	9	0	.	.	.
O=C1S/C(=C/c2ccc(N3CCOCC3)o2)C(=O)N1Cc1ccc(F)cc1	14	22	.	0	8	19	.	.	.
Cc1ccc(/C=N/NC(=S)NC2CCS(=O)(=O)C2)cc1 (centres undefined)	1	17	.	4	-8	44*	44	1	7
CC(C)Cc1ccc(-c2cc3nc(NCCc4ccc(S(N)(=O)=O)cc4)ccn3n2)cc1	.	.	4	.	-8	66*	50	-1	-13
COC(=O)c1ccc(OC)c(CSc2nnc(COc3ccc(OC)cc3)o2)c1	21	3	-2	-1	4	49*	45	0	-1
COc1ccc([C@H]2CC(=O)C=C(c3cccc(Br)c3)C2)cc1	19	8	-17	-3	2	41	.	.	.
CC(C)(C)NC(=O)c1cc([N+](=O)[O-])ccc1N1CCCCC1	8	.	.	.	0	57*	39	0	3
CCOc1ccccc1N1CCN(C(=O)c2cc3c(C)cc(C)cc3[nH]2)CC1	-1	-3	.	-2	-7	52*	35	0	10
CC1=C(c2ccc(F)cc2)[N+](=O)C(C)(C)N1[O-]	-7	-111	-1	5	-8	-10	.	.	.
Cc1cc(OCC(=O)N(C)Cc2ccccc2)ccc1Br	23	14	.	-1	2	91*	87*	-1	8
CN(C)CC/C=C1\c2ccccc2Sc2ccc(Cl)cc21	7	16	13	-5	-4	-3	.	.	.
Cc1c(C(=O)N2CCC(N3CCSCC3)CC2)oc2c(F)cccc12	6	-10	.	-4	-7	47*	12	-1	-12
COCOCCn1cc(CN2CCS(=O)(=O)N(Cc3ccc(-c4ccc(OC)c(OC)c4)cc3)C(C)C2=O)nn1 (centres undefined)	.	.	19	.	-4	-5	.	.	.
Cc1ccc(NC(=O)NNS(=O)(=O)c2ccc(Br)cc2)cc1	8	10	13	-3	0	-2	.	.	.
